Laboratory results from ChEMBL document CHEMBL4145654, “Structure-Based Discovery of CF53 as a Potent and Orally Bioavailable Bromodomain and Extra-Terminal (BET) Bromodomain Inhibitor” (J Med Chem, 2018).

Legend:
[1] = biological target: Bromodomain testis-specific protein (Homo sapiens, UniProt Q58F21); test: Binding affinity to human BRDT bromodomain 2 (K250 to E382 residues) expressed in bacterial expression system by BROMOscan assay
[2] = biological target: Histone acetyltransferase KAT2A (Homo sapiens, UniProt Q92830); test: Binding affinity to human GCN5L2 (E726 to K837 residues) expressed in bacterial expression system by BROMOScan assay
Homo sapiens [3] = organism: Homo sapiens; test: Selectivity index, ratio of Kd for human CECR2 (P423 to D543 residues) to Kd for human BRD4 bromodomain 1 (N44 to E168 residues)
[4] = Half life in Balb/c mouse at 25 mg/kg, po by LC-MS/MS analysis; format: ADME, organism-based; conditions: in vivo
Outline: (§1)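 Balb/c mice dosed iv at 5.0 mg/kg or po at 25 mg/kg, compound in vehicle of 20% (v/v) PCP and 70% (v/v) PBS. Serial blood samples taken at 0, 5, 15, 30 min and 1, 2, 4, 6, 8, 24 h. Plasma obtained by centrifugation and stored at −80 °C. Analysis by LC-MS/MS, positive-ion MRM. Parameters from noncompartmental analysis.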

MDA-MB-231 = test: Antitumor activity against human MDA-MB-231 cells xenografted in SCID mouse assessed as tumor growth inhibition at 50 mg/kg administered via oral gavage measured on day 44; format: functional; conditions: MDA-MB-231, po, 1056 h, read-out: TGI
Outline: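 Each SCID mouse received a single dorsal subcutaneous tumor of 5 × 10⁶ RS4;11 or MDA-MB-231 cells in 50% Matrigel. At about 100 mm3, mice were randomised to treatment or vehicle control groups. Dosing was by oral gavage at the stated schedules. Tumor volume was L × W²/2, and body weight was tracked. TGI versus vehicle at end of treatment was tested by unpaired two-tailed t-test.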

[5] = biological target: Bromodomain and WD repeat-containing protein 1 (Homo sapiens, UniProt Q9NSI6); test: Binding affinity to human WDR9 bromodomain 2 (A1310 to E1430 residues) expressed in bacterial expression system by BROMOscan assay
Bromodomain and WD repeat-containing protein 1, sequence (Q9NSI6 whole entry, the tested form may be a part): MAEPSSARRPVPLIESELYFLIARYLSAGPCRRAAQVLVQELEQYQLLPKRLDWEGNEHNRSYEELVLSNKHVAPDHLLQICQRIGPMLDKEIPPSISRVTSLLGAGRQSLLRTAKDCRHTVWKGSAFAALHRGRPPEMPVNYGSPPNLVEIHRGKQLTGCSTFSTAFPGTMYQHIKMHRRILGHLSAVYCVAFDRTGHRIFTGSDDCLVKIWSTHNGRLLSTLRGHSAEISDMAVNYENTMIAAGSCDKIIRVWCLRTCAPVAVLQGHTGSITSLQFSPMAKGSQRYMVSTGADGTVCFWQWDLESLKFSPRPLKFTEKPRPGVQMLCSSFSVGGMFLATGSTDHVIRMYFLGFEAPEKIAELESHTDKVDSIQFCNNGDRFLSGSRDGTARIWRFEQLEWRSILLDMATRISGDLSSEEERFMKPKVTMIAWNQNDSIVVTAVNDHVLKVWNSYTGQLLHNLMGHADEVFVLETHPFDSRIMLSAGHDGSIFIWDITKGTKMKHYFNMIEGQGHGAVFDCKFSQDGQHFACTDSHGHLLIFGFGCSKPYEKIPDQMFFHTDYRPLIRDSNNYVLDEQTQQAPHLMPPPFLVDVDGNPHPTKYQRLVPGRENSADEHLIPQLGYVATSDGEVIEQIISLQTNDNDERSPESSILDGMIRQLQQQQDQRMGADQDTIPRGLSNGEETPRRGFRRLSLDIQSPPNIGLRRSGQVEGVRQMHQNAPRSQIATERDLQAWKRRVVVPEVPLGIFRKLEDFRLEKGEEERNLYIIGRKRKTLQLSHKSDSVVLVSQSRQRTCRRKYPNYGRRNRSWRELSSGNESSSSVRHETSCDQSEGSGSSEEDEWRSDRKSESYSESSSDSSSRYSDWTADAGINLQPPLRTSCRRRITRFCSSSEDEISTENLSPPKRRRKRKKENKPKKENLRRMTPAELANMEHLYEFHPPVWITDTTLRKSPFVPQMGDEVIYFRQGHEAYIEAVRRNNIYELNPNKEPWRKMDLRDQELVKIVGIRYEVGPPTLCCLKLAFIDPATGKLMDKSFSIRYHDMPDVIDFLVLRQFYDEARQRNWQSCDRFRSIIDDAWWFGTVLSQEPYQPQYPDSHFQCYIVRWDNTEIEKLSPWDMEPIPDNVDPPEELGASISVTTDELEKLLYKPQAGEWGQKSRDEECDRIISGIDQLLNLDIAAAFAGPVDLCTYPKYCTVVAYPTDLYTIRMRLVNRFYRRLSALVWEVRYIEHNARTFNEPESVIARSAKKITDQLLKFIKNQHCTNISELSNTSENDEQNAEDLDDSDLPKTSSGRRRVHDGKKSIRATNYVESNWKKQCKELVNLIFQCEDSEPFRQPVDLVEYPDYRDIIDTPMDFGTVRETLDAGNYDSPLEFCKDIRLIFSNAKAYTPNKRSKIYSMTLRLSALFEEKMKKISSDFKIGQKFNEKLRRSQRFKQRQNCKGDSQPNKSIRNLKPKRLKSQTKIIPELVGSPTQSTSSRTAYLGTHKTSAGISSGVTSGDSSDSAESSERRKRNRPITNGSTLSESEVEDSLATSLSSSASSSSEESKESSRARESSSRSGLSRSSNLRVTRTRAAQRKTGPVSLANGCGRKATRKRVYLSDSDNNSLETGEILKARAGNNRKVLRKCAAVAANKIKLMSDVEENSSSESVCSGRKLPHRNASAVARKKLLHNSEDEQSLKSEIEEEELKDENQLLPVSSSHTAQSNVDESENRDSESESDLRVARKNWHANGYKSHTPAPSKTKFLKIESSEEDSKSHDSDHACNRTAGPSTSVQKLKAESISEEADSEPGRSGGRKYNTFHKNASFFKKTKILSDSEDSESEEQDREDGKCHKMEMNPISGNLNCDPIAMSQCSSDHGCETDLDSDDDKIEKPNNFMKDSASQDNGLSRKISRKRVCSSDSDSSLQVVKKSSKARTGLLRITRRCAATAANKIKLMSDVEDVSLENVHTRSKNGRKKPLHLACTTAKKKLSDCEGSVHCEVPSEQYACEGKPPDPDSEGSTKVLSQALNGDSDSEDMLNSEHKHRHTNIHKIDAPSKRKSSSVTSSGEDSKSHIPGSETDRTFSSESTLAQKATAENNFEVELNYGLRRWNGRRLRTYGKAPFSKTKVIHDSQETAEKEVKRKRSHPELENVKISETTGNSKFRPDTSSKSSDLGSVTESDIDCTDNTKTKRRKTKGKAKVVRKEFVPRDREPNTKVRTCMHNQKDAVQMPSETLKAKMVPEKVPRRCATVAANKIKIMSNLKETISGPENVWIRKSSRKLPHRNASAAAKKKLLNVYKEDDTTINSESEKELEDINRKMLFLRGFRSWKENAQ

[6] = Drug uptake in tumor of SCID mouse xenografted with human MDA-MB-231 cells at 50 mg/kg administered via oral gavage measured after 1 hr; format: ADME, organism-based, Neoplasm; conditions: read-out: Drug uptake
Outline: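 Limited PK in SCID mice bearing MDA-MB-231 tumors, 50 mg/kg given by oral gavage. Plasma and tumor tissue drug levels measured at two time points per compound. Values are the mean of two mice/tumors per time point.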

Protein polybromo-1 = Protein polybromo-1 (Homo sapiens, UniProt Q86U86); test: Binding affinity to human PBRM1 bromodomain 2 (S178 to E291 residues) expressed in bacterial expression system by BROMOScan assay
[7] = AUC in Balb/c mouse at 5 mg/kg, iv by LC-MS/MS analysis; format: ADME, organism-based; conditions: in vivo; outline: as §1
[8] = biological target: Bromodomain adjacent to zinc finger domain protein 2A (Homo sapiens, UniProt Q9UIF9); test: Binding affinity to human BAZ2A (M1792 to L1905 residues) expressed in bacterial expression system by BROMOScan assay
[9] = biological target: T1, Bromodomain-containing protein 4 (Homo sapiens, UniProt O60885); test: Inhibition of FAM-labeled ZBA248 binding to recombinant human BRD4 bromodomain 1 (44 to 168 residues) expressed in Rosetta2 Escherichia coli DE3 cells after 30 mins by fluorescence polarization assay
Outline: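 Recombinant human BRD4 BD1 (residues 44−168) in a fluorescence polarization competitive binding assay, run as described in earlier work.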

Homo sapiens [10] = organism: Homo sapiens; test: Selectivity index, ratio of Kd for human EP300 (A1040 to G1161 residues) to Kd for human BRDT bromodomain 2 (K250 to E382 residues)
[11] = biological target: Bromodomain-containing protein 3 (Homo sapiens, UniProt Q15059); test: Binding affinity to human BRD3 bromodomain 2 (G306 to P416 residues) expressed in bacterial expression system by BROMOscan assay
Homo sapiens [12] = organism: Homo sapiens; test: Selectivity index, ratio of Kd for human CECR2 (P423 to D543 residues) to Kd for human BRD3 bromodomain 1 (P24 to E144 residues)
[13] = biological target: Bromodomain-containing protein 8 (Homo sapiens, UniProt Q9H0E9); test: Inhibition of BRD8 bromodomain 2 (unknown origin) by BROMOScan assay
[14] = AUC in Balb/c mouse at 25 mg/kg, po by LC-MS/MS analysis; format: ADME, organism-based; conditions: in vivo; outline: as §1
Homo sapiens [15] = organism: Homo sapiens; test: Selectivity index, ratio of Kd for human EP300 (A1040 to G1161 residues) to Kd for human BRD2 bromodomain 1 (K71 to N194 residues)
Homo sapiens [16] = organism: Homo sapiens; test: Selectivity index, ratio of Kd for human EP300 (A1040 to G1161 residues) to Kd for human BRDT bromodomain 1 (N21 to E137 residues)
[17] = Clearance in Balb/c mouse at 5 mg/kg, iv by LC-MS/MS analysis; format: ADME, organism-based; conditions: in vivo; outline: as §1
Homo sapiens [18] = organism: Homo sapiens; test: Selectivity index, ratio of Kd for human EP300 (A1040 to G1161 residues) to Kd for human BRD4 bromodomain 1 (N44 to E168 residues)
[19] = biological target: T2, Bromodomain-containing protein 2 (Homo sapiens, UniProt P25440); test: Binding affinity to human BRD2 bromodomain 1 (K71 to N194 residues) expressed in bacterial expression system by BROMOscan assay
T2 sequence (P25440 whole entry, the tested form may be a part): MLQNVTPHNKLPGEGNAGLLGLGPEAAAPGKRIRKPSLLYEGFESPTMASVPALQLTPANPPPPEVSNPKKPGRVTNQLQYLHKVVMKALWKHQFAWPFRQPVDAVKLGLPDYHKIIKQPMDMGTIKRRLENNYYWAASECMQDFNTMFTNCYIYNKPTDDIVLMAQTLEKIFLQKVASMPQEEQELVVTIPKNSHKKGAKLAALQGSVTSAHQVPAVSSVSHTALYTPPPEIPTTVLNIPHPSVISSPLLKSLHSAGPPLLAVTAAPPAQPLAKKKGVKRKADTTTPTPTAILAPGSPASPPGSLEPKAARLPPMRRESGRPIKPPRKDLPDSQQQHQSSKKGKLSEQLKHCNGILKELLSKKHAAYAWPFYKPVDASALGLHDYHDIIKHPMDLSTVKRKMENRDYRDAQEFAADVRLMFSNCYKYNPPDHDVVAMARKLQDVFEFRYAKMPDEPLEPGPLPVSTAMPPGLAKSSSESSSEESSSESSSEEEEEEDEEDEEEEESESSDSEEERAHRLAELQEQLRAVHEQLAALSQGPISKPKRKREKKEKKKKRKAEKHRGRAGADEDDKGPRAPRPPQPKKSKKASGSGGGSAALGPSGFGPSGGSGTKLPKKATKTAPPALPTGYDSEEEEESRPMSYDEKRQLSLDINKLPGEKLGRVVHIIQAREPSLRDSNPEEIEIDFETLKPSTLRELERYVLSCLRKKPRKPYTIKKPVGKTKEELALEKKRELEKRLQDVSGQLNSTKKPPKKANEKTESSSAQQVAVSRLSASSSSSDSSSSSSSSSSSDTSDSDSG

[20] = biological target: SWI/SNF-related matrix-associated actin-dependent regulator of chromatin subfamily A member 4 (Homo sapiens, UniProt P51532); test: Binding affinity to human SMARCA4 (A1448 to S1575 residues) expressed in bacterial expression system by BROMOScan assay
SWI/SNF-related matrix-associated actin-dependent regulator of chromatin subfamily A member 4, sequence (P51532 whole entry, the tested form may be a part): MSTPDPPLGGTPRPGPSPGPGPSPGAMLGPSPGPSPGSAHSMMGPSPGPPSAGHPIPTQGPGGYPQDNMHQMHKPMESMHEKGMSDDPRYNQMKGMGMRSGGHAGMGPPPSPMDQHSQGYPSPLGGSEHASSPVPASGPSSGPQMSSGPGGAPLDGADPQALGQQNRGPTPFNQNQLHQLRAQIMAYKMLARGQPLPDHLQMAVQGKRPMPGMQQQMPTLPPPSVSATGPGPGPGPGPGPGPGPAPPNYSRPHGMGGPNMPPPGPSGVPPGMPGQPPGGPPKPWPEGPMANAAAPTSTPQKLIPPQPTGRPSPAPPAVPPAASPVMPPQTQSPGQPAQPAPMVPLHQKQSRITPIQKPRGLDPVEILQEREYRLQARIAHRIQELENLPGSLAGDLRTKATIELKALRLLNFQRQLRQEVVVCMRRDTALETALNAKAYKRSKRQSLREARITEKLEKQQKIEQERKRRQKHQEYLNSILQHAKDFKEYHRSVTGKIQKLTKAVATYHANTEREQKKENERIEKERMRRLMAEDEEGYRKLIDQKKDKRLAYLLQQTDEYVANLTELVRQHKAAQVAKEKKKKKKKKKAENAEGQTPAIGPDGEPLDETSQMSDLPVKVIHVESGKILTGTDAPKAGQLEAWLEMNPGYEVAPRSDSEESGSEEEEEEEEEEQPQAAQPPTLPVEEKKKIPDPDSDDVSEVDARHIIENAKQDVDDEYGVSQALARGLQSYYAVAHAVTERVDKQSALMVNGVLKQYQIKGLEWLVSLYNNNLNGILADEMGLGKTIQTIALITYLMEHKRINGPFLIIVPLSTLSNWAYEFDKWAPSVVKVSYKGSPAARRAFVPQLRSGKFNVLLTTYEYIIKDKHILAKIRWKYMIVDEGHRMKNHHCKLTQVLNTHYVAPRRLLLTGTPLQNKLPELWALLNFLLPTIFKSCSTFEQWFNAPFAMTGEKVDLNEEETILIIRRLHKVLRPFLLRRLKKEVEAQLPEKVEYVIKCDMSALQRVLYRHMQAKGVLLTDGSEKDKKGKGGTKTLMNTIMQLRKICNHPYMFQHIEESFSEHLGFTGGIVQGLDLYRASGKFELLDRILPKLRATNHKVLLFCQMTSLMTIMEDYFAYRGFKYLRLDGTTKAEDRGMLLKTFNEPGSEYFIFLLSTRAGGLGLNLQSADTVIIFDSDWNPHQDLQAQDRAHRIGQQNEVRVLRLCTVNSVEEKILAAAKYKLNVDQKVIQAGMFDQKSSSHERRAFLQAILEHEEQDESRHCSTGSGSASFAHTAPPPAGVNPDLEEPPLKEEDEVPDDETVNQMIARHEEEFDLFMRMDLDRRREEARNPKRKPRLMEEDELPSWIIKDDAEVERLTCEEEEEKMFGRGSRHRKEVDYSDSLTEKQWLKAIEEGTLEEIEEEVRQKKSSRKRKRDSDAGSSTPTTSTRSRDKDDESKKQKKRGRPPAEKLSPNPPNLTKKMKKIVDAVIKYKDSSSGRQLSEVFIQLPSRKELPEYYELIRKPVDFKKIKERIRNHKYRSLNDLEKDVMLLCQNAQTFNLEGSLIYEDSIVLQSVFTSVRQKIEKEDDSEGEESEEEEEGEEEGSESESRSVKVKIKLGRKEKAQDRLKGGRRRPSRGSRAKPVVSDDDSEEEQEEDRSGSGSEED

Homo sapiens [21] = organism: Homo sapiens; test: Selectivity index, ratio of Kd for human CECR2 (P423 to D543 residues) to Kd for human BRD3 bromodomain 2 (G306 to P416 residues)
Mus musculus = test: Toxicity in SCID mouse xenografted with human RS4:11 cells assessed as change in body weight at 10 to 50 mg/kg administered via oral gavage measured 2 to 3 times per week during compound dosing and measured weekly post treatment; format: organism-based; conditions: in vivo
Outline: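 Xenografts raised by subcutaneous dorsal injection of 5 × 10⁶ cells in 50% Matrigel into SCID mice, one tumor per mouse. Mice randomized to treatment or vehicle groups at about 100 mm3 tumor volume. Compounds given by oral gavage at the indicated dose-schedules, with percentage body-weight change tracked alongside tumor volume (L × W²/2).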

Homo sapiens [22] = organism: Homo sapiens; test: Selectivity index, ratio of Kd for human CECR2 (P423 to D543 residues) to Kd for human BRD2 bromodomain 2 (E348 to D455 residues)
[23] = biological target: T1, Bromodomain-containing protein 4; test: Binding affinity to human BRD4 bromodomain 1 (N44 to E168 residues) expressed in bacterial expression system by BROMOscan assay
[24] = biological target: T2, Bromodomain-containing protein 2; test: Binding affinity to human BRD2 bromodomain 2 (E348 to D455 residues) expressed in bacterial expression system by BROMOscan assay
Homo sapiens [25] = organism: Homo sapiens; test: Selectivity index, ratio of Kd for human CREBBP (R1081 to G1197 residues) to Kd for human BRD4 bromodomain 1 (N44 to E168 residues)

Question: For `COc1cc2c(cc1-c1c(C)noc1C)[nH]c1nc(C)nc(Nc3cc(C4CC4)nn3C)c12`, which Kd [1] is on record?
Answer: 2.1 nM

Question: What about the Kd [2] of the same compound?
Answer: > 5000 nM

Question: And the Selectivity Index (Homo sapiens [3])?
Answer: > 50

Question: What about the half-life [4] of the same compound?
Answer: 1 h

Question: What about the inhibition in vivo at 50 mg/kg (MDA-MB-231) of the same compound?
Answer: 77.3%

Question: What about the Kd [5] of the same compound?
Answer: > 5000 nM

Question: And the concentration at 1 h [6]?
Answer: 7380 ng/g

Question: And the Kd (Protein polybromo-1)?
Answer: > 3000 nM

Question: What about the AUC [7] of the same compound?
Answer: 9.05 µM·h

Question: What about the Kd [8] of the same compound?
Answer: > 5000 nM

Question: And the IC50 [9]?
Answer: 2 nM

Question: And the Ki [9]?
Answer: < 1 nM

Question: What about the Selectivity Index (Homo sapiens [10]) of the same compound?
Answer: > 50

Question: And the Kd [11]?
Answer: 0.49 nM

Question: What about the Selectivity Index (Homo sapiens [12]) of the same compound?
Answer: > 50

Question: And the Kd [13]?
Answer: > 5000 nM

Question: What about the AUC [14] of the same compound?
Answer: 32.2 µM·h

Question: And the Selectivity Index (Homo sapiens [15])?
Answer: > 50

Question: And the Selectivity Index (Homo sapiens [16])?
Answer: > 50

Question: And the clearance [17]?
Answer: 20.8 mL/min/kg

Question: And the Selectivity Index (Homo sapiens [18])?
Answer: > 50

Question: And the Kd [19]?
Answer: 1.1 nM

Question: And the Kd [20]?
Answer: > 5000 nM

Question: What about the Selectivity Index (Homo sapiens [21]) of the same compound?
Answer: > 50

Question: And the Activity (Mus musculus)?
Answer: Non-Toxic

Question: What about the Selectivity Index (Homo sapiens [22]) of the same compound?
Answer: > 50

Question: What about the Kd [23] of the same compound?
Answer: 2.2 nM

Question: And the Kd [24]?
Answer: 0.6 nM

Question: What about the Selectivity Index (Homo sapiens [25]) of the same compound?
Answer: > 20
